Measured values reported in ChEMBL document CHEMBL1134466 (J Med Chem, 2001).

Key:
Mus musculus [1] = assay: (§1) Toxicity to bone marrow granulocyte/macrophage progenitors per femur at a dose of 150 mg/kg (ip); type: organism-based; set-up: dose 150 mg/kg; settings: in vivo
Method in brief: (§2)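 Male B6D2F1 mice (5/group) given drug or vehicle ip, single dose or daily ×5. Femoral marrow harvested 24 h after the last dose and plated at 2 × 10^4 viable nucleated cells/mL in methylcellulose (0.8%) medium with 20% FBS and 10% pokeweed mitogen-stimulated spleen-conditioned medium. Cultured 7 days at 37 °C, 5% CO2; colonies >50 cells counted. Mean colonies given as % of control per femur, mean ± SEM.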

Mus musculus [2] = assay: (§3) Toxicity to bone marrow granulocyte/macrophage progenitors per femur at a dose of 200 mg/kg (ip); type: organism-based; set-up: dose 200 mg/kg; settings: in vivo; method in brief: as §2
Mus musculus [3] = assay: Antitumor activity in MX-1 Xenograft Model at a dose of 25 mg/kg (ip) measured as percent growth inhibition; type: functional; settings: read-out: GI
Method in brief: (§4)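 Nude mice implanted sc by trocar in right foreflank with 1-2 mm3 MX-1 fragments. At ca. 5 × 5 mm (~10 days), pair-matched into groups of 10. Dosed ip days 1-5 in 0.2 mL 1:2:7 Cremophor:ethanol:saline. Weights and caliper measurements taken twice weekly; weight change on day 8. GI = 100% × (1 − tumor weight treated/control). Partial shrinkage = final tumor weight below day-1 weight; complete = tumor gone.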

Mus musculus [4] = assay: Antitumor activity against B16 murine melanoma at a dose of 50 mg/kg (ip) measured as 60-day survivors (% LTS); type: functional
Method in brief: (§5)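 Female B6D2F1 mice given 0.2 mL fresh B16 tumor brei ip (day 0), from sc-grown B16 in the same strain. Randomized 10/group and dosed ip on days 1-5 in 0.2 mL 1:2:7 Cremophor:ethanol:saline, freshly made. Mice monitored daily and weighed twice weekly; weight change taken on day 8. T/C = 100% × MST treated/control. 60-day survivors counted as long-term and excluded from MST.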

Mus musculus [5] = assay: Antitumor activity against B16 murine melanoma at a dose of 7.5 mg/kg (ip) measured as 60-day survivors (% LTS); type: functional; method in brief: as §5
Mus musculus [6] = assay: Antitumor activity against B16 murine melanoma at a dose of 50 mg/kg (ip) measured as percent weight change on day 8; type: functional; method in brief: as §5
Mus musculus [7] = assay: Antitumor activity against B16 murine melanoma at a dose of 7.5 mg/kg (ip) measured as percent weight change on day 8; type: functional; method in brief: as §5
Mus musculus [8] = assay: Antitumor activity against B16 murine melanoma at a dose of 50 mg/kg (ip) measured as increased life span (% T/C); type: functional; method in brief: as §5
Mus musculus [9] = assay: Antitumor activity against B16 murine melanoma at a dose of 7.5 mg/kg (ip) measured as increased life span (% T/C); type: functional; method in brief: as §5
Mus musculus [10] = assay: Antitumor activity in MX-1 Xenograft Model at a dose of 50 mg/kg (ip) measured as percent weight change on day 8; type: functional; method in brief: as §4
Mus musculus [11] = assay: Antitumor activity in MX-1 Xenograft Model at a dose of 25 mg/kg (ip) measured as number of mice with partial tumor regression; type: functional; method in brief: as §4
Mus musculus [12] = assay: Antitumor activity in MX-1 Xenograft Model at a dose of 25 mg/kg (ip) measured as number of mice with complete tumor regression; type: functional; method in brief: as §4
Mus musculus [13] = assay: Toxicity to bone marrow granulocyte/macrophage progenitors per femur at a dose of 100 mg/kg (ip); type: functional; method in brief: as §2
Mus musculus [14] = assay: as §1; type: functional; method in brief: as §2
Mus musculus [15] = assay: as §3; type: functional; method in brief: as §2
Mus musculus [16] = assay: Antitumor activity in MX-1 Xenograft Model at a dose of 50 mg/kg (ip) measured as percent growth inhibition; type: functional; settings: read-out: GI; method in brief: as §4
Mus musculus [17] = assay: Antitumor activity against B16 murine melanoma at a dose of 100 mg/kg (ip) measured as 60-day survivors (% LTS); type: functional; method in brief: as §5
Mus musculus [18] = assay: Antitumor activity against B16 murine melanoma at a dose of 100 mg/kg (ip) measured as percent weight change on day 8; type: functional; method in brief: as §5
Mus musculus [19] = assay: Antitumor activity against B16 murine melanoma at a dose of 100 mg/kg (ip) measured as increased life span (% T/C); type: functional; method in brief: as §5
Mus musculus [20] = assay: Antitumor activity in MX-1 Xenograft Model at a dose of 50 mg/kg (ip) measured as number of mice with partial tumor regression; type: functional; method in brief: as §4
Mus musculus [21] = assay: Antitumor activity in MX-1 Xenograft Model at a dose of 50 mg/kg (ip) measured as number of mice with complete tumor regression; type: functional; method in brief: as §4
Mus musculus [22] = assay: Toxicity to bone marrow granulocyte/macrophage progenitors per femur at a dose of 50 mg/kg (ip); type: functional; method in brief: as §2
Mus musculus [23] = assay: Antitumor activity against B16 murine melanoma at a dose of 5 mg/kg (ip) measured as 60-day survivors (% LTS); type: functional; method in brief: as §5
Mus musculus [24] = assay: Antitumor activity against B16 murine melanoma at a dose of 5 mg/kg (ip) measured as increased life span (% T/C); type: functional; method in brief: as §5

Row | SMILES | LTS (Mus musculus [4]) | Weight change (Mus musculus [6]) | T/C (Mus musculus [8]) | Weight change (Mus musculus [10]) | Control (Mus musculus [13]) | Control (Mus musculus [14]) | inhibition in vivo at 50 mg/kg (Mus musculus [16]) | No. partial (Mus musculus [20]) | No. total (Mus musculus [21]) | Control (Mus musculus [22]) | also measured
1 | O=[N+]([O-])c1ccc(COP(=O)(N(CCCl)CCCl)N(CCCl)CCCl)s1 | 0% | 8% | 166% | 1% |  |  |  |  |  |  | Control (Mus musculus [1]): 106%; Control (Mus musculus [2]): 81%; inhibition in vivo at 25 mg/kg (Mus musculus [3]): > 99%; LTS (Mus musculus [5]): 20%; Weight change (Mus musculus [7]): 10%; T/C (Mus musculus [9]): 248%; No. partial (Mus musculus [11]): 10; No. total (Mus musculus [12]): 0
2 | O=[N+]([O-])c1ccc(COP(=O)(N(CCCl)CCCl)N(CCCl)CCCl)o1 |  |  |  | 2% | 100% | 104% | 99% | 7 | 0 |  | Control (Mus musculus [15]): 26%; LTS (Mus musculus [17]): 10%; Weight change (Mus musculus [18]): 6%; T/C (Mus musculus [19]): 172%
3 | O=[N+]([O-])c1ccc(COP(=O)(N(CCBr)CCBr)N(CCBr)CCBr)s1 |  | 10% |  |  | 64% |  |  |  |  | 93% | LTS (Mus musculus [23]): 0%; T/C (Mus musculus [24]): 185%
4 | O=[N+]([O-])c1ccc(COP(=O)(N(CCBr)CCBr)N(CCBr)CCBr)o1 | 0% | 11% | 202% | 11% | 32% | 23% | > 99% | 6 | 4 | 102% | 
